Laboratory results from ChEMBL document CHEMBL2407075, “Sulphonamido-quinoxalines: search for anticancer agent” (Eur J Med Chem, 2013).

Columns and labels:
Assay type in all cases: functional
RXF 393 = assay: Growth inhibition of human RXF393 cells assessed as cell growth at 10^-7 M after 48 hrs by sulforhodamine B assay; details: RXF 393, 48 h, read-out: Activity
HCT-116 = assay: Growth inhibition of human HCT116 cells assessed as cell growth at 10^-4 M after 48 hrs by sulforhodamine B assay; details: HCT-116, 48 h, read-out: Activity
Procedure, shortened: (§1)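 Five-dose screen at NCI. Cells in RPMI 1640 with 5% FBS and 2 mM L-glutamine, seeded at 5000–40,000 cells/well and grown 24 h at 37 °C, 5% CO2 before dosing, with time-zero plates TCA-fixed. Drug diluted from DMSO stock to 0.01, 0.1, 1, 10 and 100 µM final, 48 h. Cells fixed with cold TCA (10% final), stained with 0.4% SRB and read at 515 nm. Percent growth from Tz, control and test absorbances; GI50, TGI and LC50 from dose-response curves.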

MOLT-4 [1] = assay: Growth inhibition of human MOLT4 cells assessed as cell growth at 10^-6 M after 48 hrs by sulforhodamine B assay; details: MOLT-4, 48 h, read-out: Activity
SNB-19 = assay: Growth inhibition of human SNB19 cells assessed as cell growth at 10^-6 M after 48 hrs by sulforhodamine B assay; details: SNB-19, 48 h, read-out: Activity
NCI-H23 = assay: Growth inhibition of human NCI-H23 cells assessed as cell growth at 10^-4 M after 48 hrs by sulforhodamine B assay; details: NCI-H23, 48 h, read-out: Activity
OVCAR-5 = assay: Growth inhibition of human OVCAR5 cells after 48 hrs by sulforhodamine B assay; details: OVCAR-5, 48 h; for CC50: read-out: LC50 (the source's name)
Procedure, shortened: (§2)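 Adherent cells in RPMI 1640 with 5% FBS and 2 mM L-glutamine were plated at 5000–40,000 cells/well and grown 24 h. Five concentrations (0.01–100 µM, DMSO stock) were added for 48 h at 37 °C. Cells were fixed with cold TCA (10% final) and stained with SRB, read at 515 nm. GI50 came from log concentration–growth curves against time-zero and control plates.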

DU-145 = assay: Growth inhibition of human DU145 cells after 48 hrs by sulforhodamine B assay; details: DU-145, 48 h; for CC50: read-out: LC50 (the source's name); procedure, shortened: as §2
[2] = Growth inhibition of human EKVX cells assessed as cell growth at 10^-8 M after 48 hrs by sulforhodamine B assay; details: read-out: Activity; procedure, shortened: as §1
RPMI-8226 = assay: Growth inhibition of human RPMI8226 cells assessed as cell growth at 10^-5 M after 48 hrs by sulforhodamine B assay; details: RPMI-8226, 48 h, read-out: Activity
HL-60(TB) = assay: Growth inhibition of human HL-60(TB) cells assessed as cell growth at 10^-7 M after 48 hrs by sulforhodamine B assay; details: HL-60, 48 h, read-out: Activity
Procedure, shortened: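 HL-60(TB) suspension cells were treated 48 h at 37 °C within the five-dose series (0.01–100 µM), fixed with 16% final TCA and SRB-stained, read at 515 nm. Percentage growth at each concentration = (Ti−Tz)/(C−Tz)×100, or (Ti−Tz)/Tz×100 when Ti<Tz, with time-zero (Tz) and untreated control (C) plates.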

MOLT-4 [3] = assay: Growth inhibition of human MOLT4 cells after 48 hrs by sulforhodamine B assay; details: MOLT-4, 48 h; for CC50: read-out: LC50 (the source's name)
Procedure, shortened: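 Leukemia suspension cells in RPMI 1640 with 5% FBS and 2 mM L-glutamine were plated at 5000–40,000 cells/well and grown 24 h. Five concentrations (0.01–100 µM) were given for 48 h at 37 °C. Settled cells were fixed with 80% TCA (16% final) and SRB-stained, read at 515 nm. GI50 came from dose–response curves against time-zero and control plates.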

786-0 = assay: Growth inhibition of human 786-0 cells after 48 hrs by sulforhodamine B assay; details: 786-0, 48 h, read-out: LC50 (the source's name); procedure, shortened: as §2
OVCAR-8 [4] = assay: Growth inhibition of human OVCAR8 cells after 48 hrs by sulforhodamine B assay; details: OVCAR-8, 48 h; for CC50: read-out: LC50 (the source's name)
Procedure, shortened: (§3)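 Five-dose NCI 60 screen at 0.01, 0.1, 1, 10 and 100 µM, 48 h exposure after 24 h preincubation, in RPMI 1640 with 5% FBS and 2 mM glutamine. Fixed with TCA (10% final for adherent cells, 16% for suspension cells), stained with SRB, A515 read. Percent growth uses time-zero (Tz), control and treated plates. GI50, TGI and LC50 are read from the dose-response curves.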

NCI-H322M = assay: Growth inhibition of human NCI-H322M cells assessed as cell growth at 10^-5 M after 48 hrs by sulforhodamine B assay; details: read-out: Activity
MCF7 = assay: Growth inhibition of human MCF7 cells assessed as cell growth at 10^-4 M after 48 hrs by sulforhodamine B assay; details: MCF7, 48 h, read-out: Activity
A549 [5] = assay: Growth inhibition of human A549/ATCC cells assessed as cell growth at 10^-8 M after 48 hrs by sulforhodamine B assay; details: A549, 48 h, read-out: Activity
Procedure, shortened: (§4)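 Five-dose NCI-60 run (0.01, 0.1, 1, 10 and 100 µM, as 10-fold dilutions from a DMSO stock made at 400× the top final level). Cells were grown in RPMI 1640 with 5% FBS and 2 mM glutamine and plated for 24 h. They were then exposed for 48 h at 37 °C and 5% CO2. TCA fixation was followed by SRB staining with A515 read-out. Percent growth was taken relative to time-zero and control plates.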

A549 [6] = assay: Growth inhibition of human A549/ATCC cells assessed as cell growth at 10^-6 M after 48 hrs by sulforhodamine B assay; details: A549, 48 h, read-out: Activity; procedure, shortened: as §4
OVCAR-8 [7] = assay: Growth inhibition of human OVCAR8 cells assessed as cell growth at 10^-7 M after 48 hrs by sulforhodamine B assay; details: OVCAR-8, 48 h, read-out: Activity
U-251 = assay: Growth inhibition of human U251 cells assessed as cell growth at 10^-5 M after 48 hrs by sulforhodamine B assay; details: U-251, 48 h, read-out: Activity
MOLT-4 [8] = assay: Growth inhibition of human MOLT4 cells assessed as cell growth at 10^-5 M after 48 hrs by sulforhodamine B assay; details: MOLT-4, 48 h, read-out: Activity
T47D = assay: Growth inhibition of human T47D cells assessed as cell growth at 10^-8 M after 48 hrs by sulforhodamine B assay; details: read-out: Activity
CAKI-1 = assay: Growth inhibition of human CAKI-1 cells assessed as cell growth at 10^-8 M after 48 hrs by sulforhodamine B assay; details: CAKI-1, 48 h, read-out: Activity; procedure, shortened: as §4
SR = assay: Growth inhibition of human SR cells assessed as cell growth at 10^-7 M after 48 hrs by sulforhodamine B assay; details: read-out: Activity
SF-268 = assay: Growth inhibition of human SF268 cells assessed as cell growth at 10^-7 M after 48 hrs by sulforhodamine B assay; details: SF-268, 48 h, read-out: Activity
K562 = assay: Growth inhibition of human K562 cells after 48 hrs by sulforhodamine B assay; details: K562, 48 h; for CC50: read-out: LC50 (the source's name); procedure, shortened: as §3

Row | Structure (SMILES) | growth at 0.1 µM (RXF 393) | growth at 100 µM (HCT-116) | growth at 1 µM (MOLT-4 [1]) | growth at 1 µM (SNB-19) | growth at 100 µM (NCI-H23) | TGI (OVCAR-5) | CC50 (OVCAR-5) | TGI (DU-145) | CC50 (DU-145) | growth at 0.01 µM [2] | growth at 10 µM (RPMI-8226) | growth at 0.1 µM (HL-60(TB)) | CC50 (MOLT-4 [3]) | CC50 (786-0) | TGI (OVCAR-8 [4]) | CC50 (OVCAR-8 [4]) | growth at 10 µM (NCI-H322M) | growth at 100 µM (MCF7) | growth at 0.01 µM (A549 [5]) | growth at 1 µM (A549 [6]) | further results
1 | O=S(=O)(Nc1ccccn1)c1ccc2nc(-c3ccccc3)c(-c3ccccc3)nc2c1 | 109% | 39% | 80% | 87% | 42% | > 100 µM | > 100 µM | > 100 µM | > 100 µM | 100% | -48% | 97% | > 100 µM | > 100 µM | > 100 µM | > 100 µM | 35% | 40% | 95% | 96% | GI50 (MOLT-4 [3]): 1.89 µM; GI50 (OVCAR-8 [4]): 2.6 µM; growth at 0.1 µM (OVCAR-8 [7]): 97%; growth at 10 µM (U-251): 2%; growth at 10 µM (MOLT-4 [8]): -29%; growth at 0.01 µM (T47D): 95%; growth at 0.01 µM (CAKI-1): 91%; growth at 0.1 µM (SR): 89%; growth at 0.1 µM (SF-268): 91%; GI50 (K562): 2.72 µM; TGI (K562): > 100 µM; CC50 (K562): > 100 µM
2 | O=S(=O)(Nc1ccc(Cl)cc1)c1ccc2nc(-c3ccccc3)c(-c3ccccc3)nc2c1 | 103% | 52% | 86% | 89% | 72% | > 100 µM | > 100 µM | > 100 µM | > 100 µM | 97% | -45% | 99% | > 100 µM | > 100 µM | > 100 µM | > 100 µM | 37% | 76% | 94% | 87% | growth at 0.1 µM (OVCAR-8 [7]): 101%; growth at 10 µM (U-251): -5%; growth at 10 µM (MOLT-4 [8]): -39%; growth at 0.01 µM (T47D): 95%; growth at 0.01 µM (CAKI-1): 87%; growth at 0.1 µM (SR): 88%; growth at 0.1 µM (SF-268): 98%; TGI (K562): > 100 µM; CC50 (K562): > 100 µM
